Activity calls are given as the source filed them. No cut-off for these calls is given here.
Tested on: Mycobacterium tuberculosis
Assay: Antitubercular activity against Mycobacterium tuberculosis H37Rv ATCC 27294 by microplate alamar blue assay
Format: functional, organism-based
How it was run: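 Broth microdilution in BACTEC 12B medium, with Alamar Blue read-out.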

First: Cc1c(C(=O)/C=C/c2ccc(Cl)cc2)[n+]([O-])c2ccccc2[n+]1[O-]
Second: Cc1ccc(/C=C/C(=O)c2c(C)[n+]([O-])c3ccccc3[n+]2[O-])cc1
The IC50 of the first is 2.1-fold lower: 2.64 µM for the first, 5.58 µM for the second. The first is the more potent here.

Compared with Cc1c(C(=O)/C=C/c2ccc(Cl)c(Cl)c2)[n+]([O-])c2ccccc2[n+]1[O-], Cc1c(C(=O)/C=C/c2ccc3c(c2)OCO3)[n+]([O-])c2ccccc2[n+]1[O-] is 19-fold higher in IC50: 1.03 µM for the first, 19.7 µM for the second.

Compared with COc1ccc(/C=C/C(=O)c2c(C)[n+]([O-])c3ccccc3[n+]2[O-])cc1, Cc1c(C(=O)/C=C/c2ccc(F)cc2)[n+]([O-])c2ccccc2[n+]1[O-] is 4-fold lower in IC50: 23.1 µM for the first, 5.83 µM for the second.

Cc1c(C(=O)/C=C/c2ccccc2)[n+]([O-])c2ccccc2[n+]1[O-] and Cc1c(C(=O)/C=C/c2ccc(Br)cc2)[n+]([O-])c2ccccc2[n+]1[O-] are within 1.5-fold of each other in IC50: 3.88 µM for the first, 3.71 µM for the second.

Going from Cc1c(C(=O)/C=C/c2ccc([N+](=O)[O-])cc2)[n+]([O-])c2ccccc2[n+]1[O-] to Cc1c(C(=O)/C=C/c2cccc([N+](=O)[O-])c2)[n+]([O-])c2ccccc2[n+]1[O-], the IC50 falls from over 250 µM to 2.18 µM. The second is the more potent here.

CC(=O)c1c(C)[n+]([O-])c2ccccc2[n+]1[O-] [MEQUINDOX] and COc1ccc(/C=C/C(=O)c2c(C)[n+]([O-])c3ccccc3[n+]2[O-])cc1OC are within 1.5-fold of each other in IC50: 6.83 µM for the first, 9.15 µM for the second.

COc1cc(/C=C/C(=O)c2c(C)[n+]([O-])c3ccccc3[n+]2[O-])cc(OC)c1OC gave an IC50 of 6.88 µM.

Going from Cc1c(C(=O)/C=C/c2ccc(Cl)cc2)[n+]([O-])c2ccccc2[n+]1[O-] to Cc1ccc(/C=C/C(=O)c2c(C)[n+]([O-])c3ccccc3[n+]2[O-])cc1, the IC90 rises from 4.12 µM to 9.44 µM (2.3-fold).

First: Cc1c(C(=O)/C=C/c2ccc(Cl)c(Cl)c2)[n+]([O-])c2ccccc2[n+]1[O-]
Second: Cc1c(C(=O)/C=C/c2ccc3c(c2)OCO3)[n+]([O-])c2ccccc2[n+]1[O-]
The IC90 of the first is 23-fold lower: 1.53 µM for the first, 35.8 µM for the second.

Compared with COc1ccc(/C=C/C(=O)c2c(C)[n+]([O-])c3ccccc3[n+]2[O-])cc1, Cc1c(C(=O)/C=C/c2ccc(F)cc2)[n+]([O-])c2ccccc2[n+]1[O-] is 3.8-fold lower in IC90: 40.2 µM for the first, 10.7 µM for the second.

Compared with Cc1c(C(=O)/C=C/c2ccccc2)[n+]([O-])c2ccccc2[n+]1[O-], Cc1c(C(=O)/C=C/c2ccc(Br)cc2)[n+]([O-])c2ccccc2[n+]1[O-] is higher in IC90: 6.12 µM for the first, over 250 µM for the second.

Compared with Cc1c(C(=O)/C=C/c2ccc([N+](=O)[O-])cc2)[n+]([O-])c2ccccc2[n+]1[O-], Cc1c(C(=O)/C=C/c2cccc([N+](=O)[O-])c2)[n+]([O-])c2ccccc2[n+]1[O-] is lower in IC90: over 250 µM for the first, 2.39 µM for the second.

First: CC(=O)c1c(C)[n+]([O-])c2ccccc2[n+]1[O-] [MEQUINDOX]
Second: COc1ccc(/C=C/C(=O)c2c(C)[n+]([O-])c3ccccc3[n+]2[O-])cc1OC
The IC90 of the first is 2.2-fold lower: 7.89 µM for the first, 17.2 µM for the second.

COc1cc(/C=C/C(=O)c2c(C)[n+]([O-])c3ccccc3[n+]2[O-])cc(OC)c1OC showed an IC90 of 11.9 µM.

Species: Rattus norvegicus
Assay: Induction of rat liver mitochondria respiration assessed as consumption of oxygen by polarography
Format: functional
How it was run: (§1)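 Liver mitochondria isolated from a rat anesthetized with isoflurane and decapitated. Oxygen consumption measured polarographically. Compounds tested at 1, 5 and 10 μM, added in 4 μL DMSO. A DMSO-only (4 μL) solvent control was run alongside.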

Cc1c(C(=O)/C=C/c2ccc(Cl)c(Cl)c2)[n+]([O-])c2ccccc2[n+]1[O-] was tested, and the Activity was “Dose-dependent effect”.

Species: Rattus norvegicus
Assay: Induction of rat liver mitochondria respiration assessed as consumption of oxygen at 1 to 10 uM by polarography
Format: functional
How it was run: as §1

CC(=O)c1c(C)[n+]([O-])c2ccccc2[n+]1[O-] [MEQUINDOX] was tested, and the Activity was “inactive”.

Source: ChEMBL document CHEMBL1250500, “E-2-[3-(3,4-dichlorophenyl)-1-oxo-2-propenyl]-3-methylquinoxaline-1,4-dioxide: a lead antitubercular agent which alters mitochondrial respiration in rat liver” (Eur J Med Chem, 2010)
